# Active and inactive are the calls of the source.
# What was measured:
# [1] = biological target: T1, Adrenergic receptor alpha-1 (Rattus norvegicus, UniProt P15823+P23944+P43140); experiment: Displacement of [3H]prazosin from alpha1 adrenoceptor in rat cerebral cortex after 30 mins by microbeta scintillation counting; type: tissue-based
# T1 sequence (P15823 whole entry): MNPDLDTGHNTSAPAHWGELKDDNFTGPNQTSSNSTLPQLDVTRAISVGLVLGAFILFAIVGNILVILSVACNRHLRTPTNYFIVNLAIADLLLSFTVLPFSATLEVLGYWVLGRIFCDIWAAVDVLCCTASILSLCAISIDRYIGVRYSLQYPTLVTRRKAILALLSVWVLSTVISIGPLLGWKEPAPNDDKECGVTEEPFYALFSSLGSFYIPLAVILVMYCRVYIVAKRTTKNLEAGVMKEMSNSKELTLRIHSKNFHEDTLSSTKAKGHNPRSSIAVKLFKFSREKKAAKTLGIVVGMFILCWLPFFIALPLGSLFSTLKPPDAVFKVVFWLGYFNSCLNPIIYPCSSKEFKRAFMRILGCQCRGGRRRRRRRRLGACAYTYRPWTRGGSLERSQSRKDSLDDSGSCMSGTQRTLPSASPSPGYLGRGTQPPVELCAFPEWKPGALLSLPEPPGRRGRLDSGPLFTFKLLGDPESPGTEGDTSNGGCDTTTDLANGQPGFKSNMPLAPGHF
# T1 sequence (P23944 whole entry): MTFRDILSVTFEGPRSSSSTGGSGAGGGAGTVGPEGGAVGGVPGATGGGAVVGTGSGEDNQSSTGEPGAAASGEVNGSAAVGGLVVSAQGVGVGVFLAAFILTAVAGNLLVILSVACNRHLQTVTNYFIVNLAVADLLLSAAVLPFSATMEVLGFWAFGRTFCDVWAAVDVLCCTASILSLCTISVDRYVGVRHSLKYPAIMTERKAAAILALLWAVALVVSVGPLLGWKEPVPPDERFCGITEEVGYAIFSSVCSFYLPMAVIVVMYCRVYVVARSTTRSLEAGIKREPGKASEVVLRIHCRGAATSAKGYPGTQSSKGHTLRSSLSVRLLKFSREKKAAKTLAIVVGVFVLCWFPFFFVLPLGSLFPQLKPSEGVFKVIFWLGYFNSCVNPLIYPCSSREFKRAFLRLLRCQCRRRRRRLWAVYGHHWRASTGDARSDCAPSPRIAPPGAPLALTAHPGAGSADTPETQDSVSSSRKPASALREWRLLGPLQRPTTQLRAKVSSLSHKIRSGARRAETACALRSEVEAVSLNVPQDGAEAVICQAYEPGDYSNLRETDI
# T1 sequence (P43140 whole entry): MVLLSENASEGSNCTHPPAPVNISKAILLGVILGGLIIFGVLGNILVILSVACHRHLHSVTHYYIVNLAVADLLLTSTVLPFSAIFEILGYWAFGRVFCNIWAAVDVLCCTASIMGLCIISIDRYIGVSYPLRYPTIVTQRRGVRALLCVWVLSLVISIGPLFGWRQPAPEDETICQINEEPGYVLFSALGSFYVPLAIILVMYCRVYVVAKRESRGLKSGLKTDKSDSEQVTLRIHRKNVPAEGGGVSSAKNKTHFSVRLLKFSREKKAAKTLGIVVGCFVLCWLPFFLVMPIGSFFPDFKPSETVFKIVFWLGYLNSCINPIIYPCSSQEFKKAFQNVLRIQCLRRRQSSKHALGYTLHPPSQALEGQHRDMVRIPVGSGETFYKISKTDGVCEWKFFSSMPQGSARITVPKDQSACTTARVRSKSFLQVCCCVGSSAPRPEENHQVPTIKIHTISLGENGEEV
# Method in brief: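 Rat cerebral cortex homogenised in ice-cold 50 mM Tris-HCl (pH 7.6 at 25 °C), washed twice at 20000×g and resuspended at 10 mg wet weight/ml. Incubated with [3H]prazosin (19.5 Ci/mmol) and test compound for 30 min at 25 °C. Nonspecific binding defined with 10 µM phentolamine. GF/B filtration, scintillation counting, three-parameter logistic competition fit.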
# Rattus norvegicus [2] = experiment: Antiarrhythmic activity in Wistar rat assessed as effect on heart beat at 10 mg/kg, iv after 1 min; type: functional
# Method in brief: (§1)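 Male Wistar rats (180–250 g), anaesthetised with thiopental 60 mg/kg ip. Standard lead II ECG recorded at 50 mm/s just before dosing and at 1, 5 and 15 min after. Heart rate and P–Q, Q–T and QRS intervals were read. n=6 per group, mean ± SEM, one-way ANOVA.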
# Rattus norvegicus [3] = experiment: Antiarrhythmic activity in Wistar rat assessed as effect on heart beat at 10 mg/kg, iv after 5 mins; type: functional; method in brief: as §1
# Rattus norvegicus [4] = experiment: Antiarrhythmic activity in Wistar rat assessed as effect on heart beat at 10 mg/kg, iv after 15 mins; type: functional; method in brief: as §1
# Rattus norvegicus [5] = experiment: Cardiotoxicity in Wistar rat assessed as effect on P-Q interval at 10 mg/kg, iv after 1 min; type: toxicity, organism-based; parameters: dose 10 mg/kg, route intravenous; conditions: in vivo; method in brief: as §1
# Rattus norvegicus [6] = experiment: Cardiotoxicity in Wistar rat assessed as effect on P-Q interval at 10 mg/kg, iv after 5 mins; type: toxicity, organism-based; parameters: dose 10 mg/kg, route intravenous; conditions: in vivo; method in brief: as §1
# Rattus norvegicus [7] = experiment: Cardiotoxicity in Wistar rat assessed as effect on P-Q interval at 10 mg/kg, iv after 15 mins; type: toxicity, organism-based; parameters: dose 10 mg/kg, route intravenous; conditions: in vivo, 0.25 h; method in brief: as §1
# Rattus norvegicus [8] = experiment: Cardiotoxicity in Wistar rat assessed as effect on Q-T interval at 10 mg/kg, iv after 1 min; type: toxicity, organism-based; parameters: dose 10 mg/kg, route intravenous; conditions: in vivo; method in brief: as §1
# Rattus norvegicus [9] = experiment: Cardiotoxicity in Wistar rat assessed as effect on Q-T interval at 10 mg/kg, iv after 5 mins; type: toxicity, organism-based; parameters: dose 10 mg/kg, route intravenous; conditions: in vivo; method in brief: as §1
# Rattus norvegicus [10] = experiment: Cardiotoxicity in Wistar rat assessed as effect on Q-T interval at 10 mg/kg, iv after 15 mins; type: toxicity, organism-based; parameters: dose 10 mg/kg, route intravenous; conditions: in vivo, 0.25 h; method in brief: as §1
# Rattus norvegicus [11] = experiment: Cardiotoxicity in Wistar rat assessed as effect on QRS interval at 10 mg/kg, iv after 1 min; type: toxicity, organism-based; parameters: dose 10 mg/kg, route intravenous; conditions: in vivo; method in brief: as §1
# Rattus norvegicus [12] = experiment: Cardiotoxicity in Wistar rat assessed as effect on QRS interval at 10 mg/kg, iv after 5 mins; type: toxicity, organism-based; parameters: dose 10 mg/kg, route intravenous; conditions: in vivo; method in brief: as §1
# Rattus norvegicus [13] = experiment: Cardiotoxicity in Wistar rat assessed as effect on QRS interval at 10 mg/kg, iv after 15 mins; type: toxicity, organism-based; parameters: dose 10 mg/kg, route intravenous; conditions: in vivo, 0.25 h; method in brief: as §1
# Rattus norvegicus [14] = experiment: Antiarrhythmic activity in Wistar rat assessed as protection against adrenaline-induced extrasystoles at 2.5 to 10 mg/kg, iv administered 15 mins prior to adrenaline-challenge; type: functional, organism-based; conditions: Heart
# Method in brief: (§2)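 Szekeres model in male Wistar rats anaesthetised with thiopental (60 mg/kg ip). Test compound given iv in water (2.5–10 mg/kg) 15 min before adrenaline 20 µg/kg iv. Scored for extrasystoles, bigeminy and mortality; activity means no premature beats and inhibited arrhythmia versus controls.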
# Rattus norvegicus [15] = experiment: Antiarrhythmic activity in Wistar rat assessed as protection against adrenaline-induced bigeminy at 2.5 to 10 mg/kg, iv administered 15 mins prior to adrenaline-challenge; type: functional, organism-based; conditions: Heart; method in brief: as §2
# Rattus norvegicus [16] = experiment: Antiarrhythmic activity in barium chloride-induced Wistar rat arrhythmia model assessed as protection against mortality at 2.5 to 10 mg/kg, iv administered 15 mins prior to barium chloride-challenge; type: functional, organism-based; conditions: Heart
# Method in brief: (§3)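 Szekeres model in male Wistar rats. Activity is gradual disappearance of arrhythmia with restored sinus rhythm; protection against disturbances and death scored. Groups of 6 animals.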
# Rattus norvegicus [17] = experiment: Antiarrhythmic activity in iv dosed Wistar rat assessed as protection against adrenaline-induced arrhythmia administered 15 mins prior to adrenaline-challenge; type: functional; conditions: Heart; method in brief: as §2
# Rattus norvegicus [18] = experiment: Hypotensive activity in normotensive Wistar rat assessed as decrease in systolic blood pressure at 2.5 to 10 mg/kg, iv at 1 min; type: organism-based, Artery; parameters: dose 2.5-10 mg/kg, route intravenous; conditions: in vivo
# Method in brief: (§4)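 Right carotid artery cannulated with heparin-saline-filled tubing for blood pressure recording. After 5 min stabilisation, compound injected iv into the caudal vein (2.5–10 mg/kg, 1 ml/kg). Systolic and diastolic pressure followed for 60 min. n=6 per group, mean ± SEM, one-way ANOVA.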
# Rattus norvegicus [19] = experiment: Hypotensive activity in normotensive Wistar rat assessed as decrease in diastolic blood pressure at 2.5 to 10 mg/kg, iv at 1 min; type: organism-based, Artery; parameters: dose 2.5-10 mg/kg, route intravenous; conditions: in vivo; method in brief: as §4
# Rattus norvegicus [20] = experiment: Hypotensive activity in normotensive Wistar rat assessed as decrease in systolic blood pressure at 2.5 to 10 mg/kg, iv after 1 min measured up to 60 mins; type: organism-based, Artery; parameters: dose 2.5-10 mg/kg, route intravenous; conditions: in vivo; method in brief: as §4
# Rattus norvegicus [21] = experiment: Hypotensive activity in normotensive Wistar rat assessed as decrease in diastolic blood pressure at 2.5 to 10 mg/kg, iv after 1 min measured up to 60 mins; type: organism-based, Artery; parameters: dose 2.5-10 mg/kg, route intravenous; conditions: in vivo; method in brief: as §4
# Rattus norvegicus [22] = experiment: Antiarrhythmic activity in iv dosed Wistar rat assessed as protection against barium chloride-induced extrasystoles administered 15 mins prior to barium chloride-challenge; type: functional; conditions: Heart; method in brief: as §3
# Rattus norvegicus [23] = experiment: Antiarrhythmic activity in dosed Wistar rat assessed as protection against barium chloride-induced fibrillation administered 15 mins prior to barium chloride-challenge; type: functional; conditions: Heart; method in brief: as §3
# Rattus norvegicus [24] = experiment: Antiarrhythmic activity in iv dosed barium chloride-induced Wistar rat arrhythmia model assessed as protection against mortality administered 15 mins prior to barium chloride-challenge; type: functional; conditions: Heart
# Method in brief: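 Male Wistar rats (180–250 g), groups of 6. Activity criterion: gradual disappearance of arrhythmia and restoration of sinus rhythm; protection against heart disturbances and death scored.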
SMILES,Activity (Rattus norvegicus [2]),Activity (Rattus norvegicus [3]),Activity (Rattus norvegicus [4]),Activity (Rattus norvegicus [5]),Activity (Rattus norvegicus [6]),Activity (Rattus norvegicus [7]),Activity (Rattus norvegicus [8]),Activity (Rattus norvegicus [9]),Activity (Rattus norvegicus [10]),Activity (Rattus norvegicus [11]),Activity (Rattus norvegicus [12]),Activity (Rattus norvegicus [13]),Activity (Rattus norvegicus [14]),Activity (Rattus norvegicus [15]),Activity (Rattus norvegicus [16]),ED50 (Rattus norvegicus [17]),Activity (Rattus norvegicus [18]),Activity (Rattus norvegicus [19]),Activity (Rattus norvegicus [20]),Activity (Rattus norvegicus [21]),further results
COC(=O)CN1C(=O)N(CCCCN2CCN(c3ccccc3OC)CC2)C(c2ccccc2)(c2ccccc2)C1=O.Cl,355.8 min⁻¹,354.3 min⁻¹,357.8 min⁻¹,62.6 ms,63.3 ms,62.8 ms,74.6 ms,73.3 ms,75.6 ms,19.6 ms,19.3 ms,19.5 ms,Active,Active,Active,1.8 mg/kg,Toxic,Toxic,Non-toxic,Non-toxic,Ki [1]: 25 nM; pKi [1]: 7.6
CCOC(=O)C(C)N1C(=O)N(CC(O)CN2CCN(c3ccccc3OC)CC2)C(c2ccccc2)(c2ccccc2)C1=O.Cl (racemic),,,,,,,,,,,,,Active,Active,Active,0.41 mg/kg,,,,,
COC(=O)CN1C(=O)N(CC(O)CN2CCN(c3ccccc3OC)CC2)C(c2ccccc2)(c2ccccc2)C1=O.Cl (racemic),268 min⁻¹,262 min⁻¹,261 min⁻¹,64 ms,63 ms,63 ms,98 ms,76 ms,74 ms,20 ms,18 ms,17 ms,Active,Active,,0.69 mg/kg,Toxic,Toxic,Non-toxic,Non-toxic,Activity (Rattus norvegicus [22]): inactive; Activity (Rattus norvegicus [23]): inactive; Activity (Rattus norvegicus [24]): inactive
COC(=O)C(C)N1C(=O)N(CC(O)CN2CCN(c3ccccc3OC)CC2)C(c2ccccc2)(c2ccccc2)C1=O.Cl (racemic),350 min⁻¹,363 min⁻¹,362 min⁻¹,57 ms,55 ms,57 ms,82 ms,81 ms,82 ms,16 ms,15 ms,16 ms,Active,Active,,0.36 mg/kg,Toxic,Toxic,Non-toxic,Non-toxic,Activity (Rattus norvegicus [22]): inactive; Activity (Rattus norvegicus [23]): inactive; Activity (Rattus norvegicus [24]): inactive

# Source: ChEMBL document CHEMBL2040780, “Antiarrhythmic properties of phenylpiperazine derivatives of phenytoin with α₁-adrenoceptor affinities” (Bioorg Med Chem, 2012)
